# According to ChEMBL document CHEMBL1127345, “Synthesis, binding properties, and 18F labeling of fluorocarazolol, a high-affinity beta-adrenergic receptor antagonist” (J Med Chem, 1994):
# How the values were obtained:
# [1] = tested on: Mus musculus; assay: The in vivo tissue distribution of mouse bone with Propranolol preadministration in 90 min, value was fractional dose per fractional body weight of the organ; format: ADME, organism-based, Bone element; details: 1.5 h
# Procedure, shortened: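 Male CF-1 mice (25–30 g) anaesthetised with 2 mg sodium pentobarbital ip; blocked group given 0.1 mL of […] propranolol iv via tail vein (200 μg, 6.6 mg/kg), tracer 30 min later. 0.1 mL of 1–2 mCi/mL [18F]-labelled enantiomer iv via tail vein; killed by cervical dislocation, organs weighed and counted against weighed standards. %ID/g × body weight/100 gives unitless uptake; five mice per point (heart, blood, lung, kidney, liver, bone); mean ± SD.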
# [2] = tested on: Mus musculus; assay: The in vivo tissue distribution of mouse heart with Propranolol preadministration in 180 min, value was fractional dose per fractional body weight of the organ; format: ADME, organism-based; details: 3 h
# Procedure, shortened: (§1)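 Male CF-1 mice (25–30 g), given 2 mg sodium pentobarbital ip 30 min before tracer. Blocked groups received propranolol iv by tail vein, 0.1 mL of 1 mg/mL. About 30 min later, 0.1 mL of [18F]tracer (1–2 mCi/mL) was injected by tail vein. Mice were killed by cervical dislocation at set times, and organs were weighed and counted. Uptake is %ID/g × body weight/100, average ± SD; n=5 for heart, brain, blood, lung, kidney, liver and bone.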
# [3] = tested on: Mus musculus; assay: The in vivo tissue distribution of mouse liver with Propranolol administration after 90 min, value was fractional dose per fractional body weight of the organ; format: ADME, organism-based; details: 1.5 h; procedure, shortened: as §1
# [4] = tested on: Mus musculus; assay: The in vivo tissue distribution of mouse lung without Propranolol preadministration in 40 min, value was fractional dose per fractional body weight of the organ
# [5] = tested on: Mus musculus; assay: The in vivo tissue distribution of mouse brain without Propranolol preadministration in 20 min, value was fractional dose per fractional body weight of the organ
# [6] = tested on: Mus musculus; assay: The in vivo tissue distribution of mouse kidney without Propranolol preadministration in 10 min, value was fractional dose per fractional body weight of the organ
SMILES,Dose/organ [1],Dose/organ [2],Dose/organ [3],Dose/organ [4],Dose/organ [5],Dose/organ [6]
CC(C[18F])NC[C@H](O)COc1cccc2[nH]c3ccccc3c12 (some centres not stated),1.13,0.4,1.39,6.16,0.95,4.18
CC(C[18F])NC[C@@H](O)COc1cccc2[nH]c3ccccc3c12 (some centres not stated),1,0.14,1.17,3.29,0.66,4.6
